These results are taken from ChEMBL document CHEMBL1156225, “Ircinialactams: subunit-selective glycine receptor modulators from Australian sponges of the family Irciniidae” (Bioorg Med Chem, 2010).

Holding throughout (format): functional, cell-based
Test [1] has as its target T1, Glycine receptor subunit alpha-1 (Homo sapiens, UniProt P23415).
T1 sequence (P23415 whole entry): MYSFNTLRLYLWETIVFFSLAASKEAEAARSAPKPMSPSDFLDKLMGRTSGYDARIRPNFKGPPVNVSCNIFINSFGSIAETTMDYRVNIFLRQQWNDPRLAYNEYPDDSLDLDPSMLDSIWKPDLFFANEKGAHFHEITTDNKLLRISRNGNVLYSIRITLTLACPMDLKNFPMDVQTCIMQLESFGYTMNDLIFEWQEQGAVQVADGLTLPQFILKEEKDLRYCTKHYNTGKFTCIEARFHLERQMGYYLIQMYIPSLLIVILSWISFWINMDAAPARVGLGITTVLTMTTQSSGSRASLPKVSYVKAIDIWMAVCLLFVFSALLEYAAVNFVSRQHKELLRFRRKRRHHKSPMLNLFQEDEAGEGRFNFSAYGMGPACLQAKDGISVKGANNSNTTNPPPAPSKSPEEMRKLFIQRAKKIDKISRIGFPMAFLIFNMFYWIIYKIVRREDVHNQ
Put plainly: Agonist activity at human recombinant alpha 1 GlyR expressed in HEK293 cells assessed as potentiation of glycine current by whole cell patch clamp assay.

The target in test [2] is T1, Glycine receptor subunit alpha-1. Put plainly: (§1) Antagonist activity at human recombinant alpha 1 GlyR expressed in HEK293 cells assessed as inhibition of glycine current influx by whole cell patch clamp assay.
In test [3] the target is T2, Glycine receptor subunit alpha-3 (Homo sapiens, UniProt O75311).
T2 sequence (O75311 whole entry): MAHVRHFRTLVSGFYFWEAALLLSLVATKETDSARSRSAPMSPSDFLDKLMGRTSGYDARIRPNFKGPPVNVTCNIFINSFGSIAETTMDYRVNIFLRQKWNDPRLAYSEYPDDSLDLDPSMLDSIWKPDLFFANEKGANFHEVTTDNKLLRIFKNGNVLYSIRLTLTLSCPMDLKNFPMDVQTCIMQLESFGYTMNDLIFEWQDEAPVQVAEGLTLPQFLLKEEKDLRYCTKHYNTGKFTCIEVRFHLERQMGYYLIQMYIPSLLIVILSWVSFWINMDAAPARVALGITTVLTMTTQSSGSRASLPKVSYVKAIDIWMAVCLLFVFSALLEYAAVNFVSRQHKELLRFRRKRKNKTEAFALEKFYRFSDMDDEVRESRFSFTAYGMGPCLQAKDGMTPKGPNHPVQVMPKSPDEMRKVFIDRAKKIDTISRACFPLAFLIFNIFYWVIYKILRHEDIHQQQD
Kind of test: Antagonist activity at human recombinant alpha 3 GlyR expressed in HEK293 cells assessed as inhibition of glycine current influx by whole cell patch clamp assay.

Test [4] addresses T2, Glycine receptor subunit alpha-3. Kind of test: Agonist activity at human recombinant alpha 3 GlyR expressed in HEK293 cells assessed as potentiation of glycine current by whole cell patch clamp assay.
Test [5] has as its target T3, Glycine receptor subunit alpha-1 (Homo sapiens) (UniProt P23415).
T3 sequence (whole entry): T1 sequence (P23415 whole entry)
Put plainly: Agonist activity at human recombinant alpha 1 GlyR expressed in HEK293 cells assessed as potentiation of glycine current at 100 uM by whole cell patch clamp assay relative to EC20 glycine maximum response.

For test [6], the target named is T4, Glycine receptor subunit alpha-3 (Homo sapiens) (UniProt O75311).
T4 sequence (whole entry): T2 sequence (O75311 whole entry)
Kind of test: Agonist activity at human recombinant alpha 3 GlyR expressed in HEK293 cells assessed as potentiation of glycine current up to 100 uM by whole cell patch clamp assay.

The target in test [7] is T4, Glycine receptor subunit alpha-3 (Homo sapiens). Kind of test: Agonist activity at human recombinant alpha 3 GlyR expressed in HEK293 cells assessed as potentiation of glycine current at 100 uM by whole cell patch clamp assay relative to EC20 glycine maximum response.
Test [8] has as its target T3, Glycine receptor subunit alpha-1 (Homo sapiens). Put plainly: Agonist activity at human recombinant alpha 1 GlyR expressed in HEK293 cells assessed as potentiation of glycine current at 1 to 10 uM by whole cell patch clamp assay.
Test [9] shares this target. Put plainly: Agonist activity at human recombinant alpha 1 GlyR expressed in HEK293 cells assessed as potentiation of glycine current up to 100 uM by whole cell patch clamp assay.
For test [10] the target is unchanged. Put plainly: Antagonist activity at human recombinant alpha 1 GlyR expressed in HEK293 cells assessed as inhibition of glycine current influx up to 30 uM by whole cell patch clamp assay.
The target in test [11] is T5, Glycine receptor subunit alpha-2 (Homo sapiens) (UniProt P23416).
T5 sequence (whole entry): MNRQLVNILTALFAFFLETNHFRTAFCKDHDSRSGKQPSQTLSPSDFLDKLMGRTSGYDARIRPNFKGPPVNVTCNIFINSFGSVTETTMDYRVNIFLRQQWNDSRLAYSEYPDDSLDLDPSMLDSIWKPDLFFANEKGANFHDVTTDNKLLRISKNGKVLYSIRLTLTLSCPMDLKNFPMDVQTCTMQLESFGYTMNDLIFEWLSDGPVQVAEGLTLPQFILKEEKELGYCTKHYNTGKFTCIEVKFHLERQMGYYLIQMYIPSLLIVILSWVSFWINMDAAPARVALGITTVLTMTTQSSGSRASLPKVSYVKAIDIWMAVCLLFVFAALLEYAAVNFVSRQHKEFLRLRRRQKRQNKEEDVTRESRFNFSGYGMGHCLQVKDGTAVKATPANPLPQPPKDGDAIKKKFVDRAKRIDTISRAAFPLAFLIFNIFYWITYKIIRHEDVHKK
Put plainly: Antagonist activity at human recombinant alpha 2 GlyR expressed in HEK293 cells assessed as inhibition of glycine current influx at 10 uM by whole cell patch clamp assay.

The target of test [12] is T3, Glycine receptor subunit alpha-1 (Homo sapiens). The test is described as §1.
In test [13] the target is T5, Glycine receptor subunit alpha-2 (Homo sapiens). Put plainly: Antagonist activity at human recombinant alpha 2 GlyR expressed in HEK293 cells assessed as inhibition of glycine current influx by whole cell patch clamp assay. The method in brief: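 HEK293 cells transiently expressing α2 GlyR, recorded by conventional whole-cell patch clamp. Current was activated with EC20 glycine (50 µM), and compound was applied at 10 µM together with glycine. Response is expressed as % of control glycine current, averaged from six cells.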

Activity calls are given as the source filed them. No cut-off for these calls is given here.

With `C/C(=C\CCC1=CCN(CC(=O)O)C1=O)CC/C=C(\C)CCC[C@@H](C)CC(=O)O`, the EC50 entry in [1] (hek293) and in test [4] was “Not Active” in each case. Besides, the values for the concentration for half-maximal inhibition (IC50) entry in test [2] and in test [3] (read-out: IC50) were “Not Active” and 30 µM, respectively.
For the molecule `CC1=C(O)/C(=C/[C@@H](C)CCC/C(C)=C\CC/C(C)=C/CCc2ccoc2)OC1=O`, the EC50 entry in test [1] (hek293) and in [4] was “Not Active” each time. Further, the 50% inhibitory concentration (IC50) result in test [2] and in [3] (hek293) was “Not Active” throughout.
For `CC1=C(O)/C(=C/C(C)/C=C/C=C(\C)CCCc2coc(Cc3ccoc3)c2)OC1=O` (stereo unspecified) [COMETIN A], the concentration giving a half-maximal response (EC50) result in [1] (hek293) and in test [4] was “Not Active” throughout. The IC50 entry in test [2] and in [3] (hek293) was “Not Active” in each case.
`CC1=C(O)/C(=C/[C@@H](C)CCC/C(C)=C/CC/C(C)=C/CCc2ccoc2)OC1=O`: the EC50 entry in test [1] (hek293) and in test [4] was “Not Active” throughout. The IC50 result in [2] and in test [3] (hek293) was “Not Active” each time.
In the case of `CCOC(=O)C(O)(C[C@@H](C)CCC/C(C)=C/CC/C(C)=C/CCC1=CCN(CC(=O)O)C1=O)C(C)(O)C(=O)O` (stereo partly specified) [IRCINIALACTAM D], the 50% effective concentration (EC50) entry in [1] (hek293) and in test [4] was “Not Active” throughout. The IC50 entry in test [2] was “Not Active”; in [3] (read-out: IC50), 30 µM.
With `CC1=C(O)/C(=C/[C@@H](C)CCC/C(C)=C/CCC(C)(O)CCCC2=CC(=O)N(CC(=O)O)C2)OC1=O` (stereo partly specified) [8-HYDROXYIRCINIALACTAM B], the values for the Activity in test [5] and in [7] were 330% and 183%, respectively. Besides, in test [1] (read-out: EC50), the EC50 amounted to 0.5 µM. The result in test [6] was inactive. Also, the IC50 entry in test [2] and in test [3] (hek293) was “Not Active” throughout.
On to `CC(C)(C)C1(O)CC[S+]([O-])CC1` (stereo unspecified), for which, in test [8], the Activity was found to be 135%.
For the molecule `CC1=C(O)/C(=C/[C@@H](C)CCC/C(C)=C/CCC(C)(O)CCCC2=CCN(CC(=O)O)C2=O)OC1=O` (stereo partly specified) [8-HYDROXYIRCINIALACTAM A], the Activity in [5] was 217%. Further, the result in test [9] was inactive. The IC50 entry in test [2] and in test [3] (hek293) was “Not Active” throughout. For the same molecule, the half-maximal effective concentration (EC50) entry in [4] is recorded as “Not Active”.
Turning to `CC1=C(O)/C(=C/[C@@H](C)CCC/C(C)=C/CCC(C)(O)CCCc2ccoc2)OC1=O` (stereo partly specified), the Activity in test [5] was 215%. Besides, the results for the EC50 in test [1] (read-out: EC50) and in test [4] were 1.2 µM and “Not Active”, respectively. The IC50 entry in test [2] was “Not Active”; in test [3] (read-out: IC50), 7 µM. The result in [10] was Active. Further, in test [11], the inhibition was found to be 87%.
Consider `CCCCCCC(C)(C)c1cc(OC)c([C@H]2C=C(CO)[C@@H]3C[C@H]2C3(C)C)c(OC)c1`, for which the result in test [12] and in [13] was Active. Moreover, the result in test [10] was inactive.
Turning to `CC1=C(O)/C(=C/[C@@H](C)CCC/C(C)=C/CC/C(C)=C/CCC2=CCN(CC(=O)O)C2=O)OC1=O` [IRCINIALACTAM A], the Activity in [5] was 140%. Also, the outcome in [9] was inactive. For the same molecule, the IC50 entry in test [2] is “Not Active”; in [3] (read-out: IC50) it was 30 µM. Moreover, the EC50 entry in [4] was “Not Active”.
Consider `Cc1c(C(=O)c2cccc3ccccc23)c2cccc3c2n1[C@H](CN1CCOCC1)CO3`, for which the outcome in test [12] and in test [13] was Active. Further, in test [10], the outcome was inactive.
Turning to `CCCCCCC(C)(C)c1cc(O)c2c(c1)OC(C)(C)[C@@H]1CC=C(CO)C[C@@H]21`, the outcome in test [12] and in [13] was Active. Moreover, in [10], the outcome was inactive.
On to `C/C(=C\CCC1=CCN(CC(=O)O)C1=O)CC/C=C(\C)CCC[C@H](C)CC(=O)O` [IRCINIALACTAM C], for which the 50% effective concentration (EC50) result in test [1] (hek293) and in test [4] was “Not Active” in each case. In addition, the IC50 entry was “Not Active” in test [2] and 30 µM in test [3] (read-out: IC50).
As for `CC1=C(O)/C(=C/C(C)/C=C/C=C(\C)CCCC(C)CCCc2ccoc2)OC1=O` (stereo unspecified), the EC50 result in test [1] (hek293) and in [4] was “Not Active” each time. Moreover, the IC50 entry in test [2] and in [3] (hek293) was “Not Active” in each case.
